# Laboratory results published in ChEMBL document CHEMBL1127499, “S-glucosylated hydantoins as new antiviral agents” (1994).
# System: Vero
# Assay: Antiviral activity against HSV-2 (Herpes simplex virus) in vero cells
# Assay type: functional
# Conditions: Chlorocebus sabaeus, read-out: ED50 (the source's name)
# How it was run: (§1)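 Vero target cells infected with HSV-1 McIntyre or HSV-2 MS for 2.5 h, washed, then mixed 1:50 with uninfected Vero cells preincubated 2.5 h with compound. Virus antigen in culture medium measured by HSV-1/HSV-2 antigen ELISA. ED50 is the dose giving 50% protection, mean of three independent determinations.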
row,SMILES,EC50 [µM]
1,CC(=O)OCC1OC(SC2=N/C(=C\c3cccs3)C(=O)N2c2cccc(C)c2)C(OC(C)=O)C(OC(C)=O)C1OC(C)=O (stereo not drawn),19
2,CC(=O)OCC1OC(SC2=N/C(=C\c3cccs3)C(=O)N2c2ccccc2)C(OC(C)=O)C(OC(C)=O)C1OC(C)=O (stereo not drawn),0.7
3,CCOC(=O)c1ccc(N2C(=O)/C(=C/c3cccs3)N=C2SC2OC(COC(C)=O)C(OC(C)=O)C(OC(C)=O)C2OC(C)=O)cc1 (stereo not drawn),46
4,CC(=O)OCC1OC(Sc2nc(/C=C3\C=Nc4ccccc43)c(O)n2-c2ccccc2)C(OC(C)=O)C(OC(C)=O)C1OC(C)=O (stereo not drawn),40
5,CC(=O)OCC1OC(SC2=N/C(=C\c3cccs3)C(=O)N2c2ccc(Cl)cc2)C(OC(C)=O)C(OC(C)=O)C1OC(C)=O (stereo not drawn),1
6,Nc1nc2c(ncn2COCCO)c(=O)[nH]1 [ACYCLOVIR],0.5
7,COc1ccc(N2C(=O)/C(=C/c3cccs3)N=C2SC2OC(COC(C)=O)C(OC(C)=O)C(OC(C)=O)C2OC(C)=O)cc1 (stereo not drawn),27
8,O=c1[nH]c(=O)n([C@H]2C[C@H](O)[C@@H](CO)O2)cc1/C=C/Br [BRIVUDINE],6.8
9,CC(=O)OCC1OC(SC2=NC(=C(C)C)C(=O)N2c2ccccc2)C(OC(C)=O)C(OC(C)=O)C1OC(C)=O (stereo not drawn),100
10,CC(=O)OCC1OC(SC2=N/C(=C\c3ccccc3)C(=O)N2c2ccccc2)C(OC(C)=O)C(OC(C)=O)C1OC(C)=O (stereo not drawn),100

# System: Vero
# Assay: Cytotoxic dose of compound required to reduce the viability of normal uninfected vero cells by 50%.
# Assay type: functional
# Conditions: Chlorocebus sabaeus, read-out: CD50 (the source's name)
# How it was run: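 Uninfected Vero cells were grown with compound, and cytotoxicity was read as concentration-dependent inhibition of cell proliferation relative to control cultures. CD50 is the dose reducing viability by 50%, mean of three independent determinations.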
row,SMILES,CC50 [µM]
1,CC(=O)OCC1OC(SC2=N/C(=C\c3cccs3)C(=O)N2c2cccc(C)c2)C(OC(C)=O)C(OC(C)=O)C1OC(C)=O (stereo not drawn),25
2,CC(=O)OCC1OC(SC2=N/C(=C\c3cccs3)C(=O)N2c2ccccc2)C(OC(C)=O)C(OC(C)=O)C1OC(C)=O (stereo not drawn),24
3,CCOC(=O)c1ccc(N2C(=O)/C(=C/c3cccs3)N=C2SC2OC(COC(C)=O)C(OC(C)=O)C(OC(C)=O)C2OC(C)=O)cc1 (stereo not drawn),46
4,CC(=O)OCC1OC(Sc2nc(/C=C3\C=Nc4ccccc43)c(O)n2-c2ccccc2)C(OC(C)=O)C(OC(C)=O)C1OC(C)=O (stereo not drawn),> 100
5,CC(=O)OCC1OC(SC2=N/C(=C\c3cccs3)C(=O)N2c2ccc(Cl)cc2)C(OC(C)=O)C(OC(C)=O)C1OC(C)=O (stereo not drawn),20
6,Nc1nc2c(ncn2COCCO)c(=O)[nH]1 [ACYCLOVIR],> 50
7,COc1ccc(N2C(=O)/C(=C/c3cccs3)N=C2SC2OC(COC(C)=O)C(OC(C)=O)C(OC(C)=O)C2OC(C)=O)cc1 (stereo not drawn),35
8,O=c1[nH]c(=O)n([C@H]2C[C@H](O)[C@@H](CO)O2)cc1/C=C/Br [BRIVUDINE],> 100
9,CC(=O)OCC1OC(SC2=NC(=C(C)C)C(=O)N2c2ccccc2)C(OC(C)=O)C(OC(C)=O)C1OC(C)=O (stereo not drawn),> 200
10,CC(=O)OCC1OC(SC2=N/C(=C\c3ccccc3)C(=O)N2c2ccccc2)C(OC(C)=O)C(OC(C)=O)C1OC(C)=O (stereo not drawn),> 100

# System: Vero
# Assay: Antiviral activity against HSV-1 (Herpes simplex virus) in vero cells
# Assay type: functional
# Conditions: Chlorocebus sabaeus, read-out: ED50 (the source's name)
# How it was run: as §1
row,SMILES,EC50 [µM]
1,CC(=O)OCC1OC(SC2=N/C(=C\c3cccs3)C(=O)N2c2cccc(C)c2)C(OC(C)=O)C(OC(C)=O)C1OC(C)=O (stereo not drawn),10
2,CC(=O)OCC1OC(SC2=N/C(=C\c3cccs3)C(=O)N2c2ccccc2)C(OC(C)=O)C(OC(C)=O)C1OC(C)=O (stereo not drawn),0.4
3,CCOC(=O)c1ccc(N2C(=O)/C(=C/c3cccs3)N=C2SC2OC(COC(C)=O)C(OC(C)=O)C(OC(C)=O)C2OC(C)=O)cc1 (stereo not drawn),32
4,CC(=O)OCC1OC(Sc2nc(/C=C3\C=Nc4ccccc43)c(O)n2-c2ccccc2)C(OC(C)=O)C(OC(C)=O)C1OC(C)=O (stereo not drawn),46
5,CC(=O)OCC1OC(SC2=N/C(=C\c3cccs3)C(=O)N2c2ccc(Cl)cc2)C(OC(C)=O)C(OC(C)=O)C1OC(C)=O (stereo not drawn),0.6
6,Nc1nc2c(ncn2COCCO)c(=O)[nH]1 [ACYCLOVIR],0.5
7,COc1ccc(N2C(=O)/C(=C/c3cccs3)N=C2SC2OC(COC(C)=O)C(OC(C)=O)C(OC(C)=O)C2OC(C)=O)cc1 (stereo not drawn),27
8,O=c1[nH]c(=O)n([C@H]2C[C@H](O)[C@@H](CO)O2)cc1/C=C/Br [BRIVUDINE],0.3
9,CC(=O)OCC1OC(SC2=NC(=C(C)C)C(=O)N2c2ccccc2)C(OC(C)=O)C(OC(C)=O)C1OC(C)=O (stereo not drawn),119
10,CC(=O)OCC1OC(SC2=N/C(=C\c3ccccc3)C(=O)N2c2ccccc2)C(OC(C)=O)C(OC(C)=O)C1OC(C)=O (stereo not drawn),> 100

# System: not listed separately
# Assay: Selectivity index against HSV-1 was determined as CD50/ED50 ratio
# Assay type: functional
# Conditions: not given
# How it was run: (§2)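 CD50 (50% reduction of proliferation of uninfected Vero cells) divided by ED50 (50% protection against HSV-1 or HSV-2 in Vero cells, antigen ELISA after 5 days). Each is the mean of three independent determinations.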
row,SMILES,Selectivity index
1,CC(=O)OCC1OC(SC2=N/C(=C\c3cccs3)C(=O)N2c2cccc(C)c2)C(OC(C)=O)C(OC(C)=O)C1OC(C)=O (stereo not drawn),2.5
2,CC(=O)OCC1OC(SC2=N/C(=C\c3cccs3)C(=O)N2c2ccccc2)C(OC(C)=O)C(OC(C)=O)C1OC(C)=O (stereo not drawn),60
3,CCOC(=O)c1ccc(N2C(=O)/C(=C/c3cccs3)N=C2SC2OC(COC(C)=O)C(OC(C)=O)C(OC(C)=O)C2OC(C)=O)cc1 (stereo not drawn),1.4
4,CC(=O)OCC1OC(Sc2nc(/C=C3\C=Nc4ccccc43)c(O)n2-c2ccccc2)C(OC(C)=O)C(OC(C)=O)C1OC(C)=O (stereo not drawn),> 2.2
5,CC(=O)OCC1OC(SC2=N/C(=C\c3cccs3)C(=O)N2c2ccc(Cl)cc2)C(OC(C)=O)C(OC(C)=O)C1OC(C)=O (stereo not drawn),33
6,Nc1nc2c(ncn2COCCO)c(=O)[nH]1 [ACYCLOVIR],> 100
7,COc1ccc(N2C(=O)/C(=C/c3cccs3)N=C2SC2OC(COC(C)=O)C(OC(C)=O)C(OC(C)=O)C2OC(C)=O)cc1 (stereo not drawn),1.3
8,O=c1[nH]c(=O)n([C@H]2C[C@H](O)[C@@H](CO)O2)cc1/C=C/Br [BRIVUDINE],> 333
9,CC(=O)OCC1OC(SC2=NC(=C(C)C)C(=O)N2c2ccccc2)C(OC(C)=O)C(OC(C)=O)C1OC(C)=O (stereo not drawn),> 1.6

# System: not listed separately
# Assay: Selectivity index against HSV-2 was determined as CD50/ED50 ratio
# Assay type: functional
# Conditions: not given
# How it was run: as §2
row,SMILES,Selectivity index
1,CC(=O)OCC1OC(SC2=N/C(=C\c3cccs3)C(=O)N2c2cccc(C)c2)C(OC(C)=O)C(OC(C)=O)C1OC(C)=O (stereo not drawn),1.3
2,CC(=O)OCC1OC(SC2=N/C(=C\c3cccs3)C(=O)N2c2ccccc2)C(OC(C)=O)C(OC(C)=O)C1OC(C)=O (stereo not drawn),34
3,CCOC(=O)c1ccc(N2C(=O)/C(=C/c3cccs3)N=C2SC2OC(COC(C)=O)C(OC(C)=O)C(OC(C)=O)C2OC(C)=O)cc1 (stereo not drawn),1
4,CC(=O)OCC1OC(Sc2nc(/C=C3\C=Nc4ccccc43)c(O)n2-c2ccccc2)C(OC(C)=O)C(OC(C)=O)C1OC(C)=O (stereo not drawn),> 2.5
5,CC(=O)OCC1OC(SC2=N/C(=C\c3cccs3)C(=O)N2c2ccc(Cl)cc2)C(OC(C)=O)C(OC(C)=O)C1OC(C)=O (stereo not drawn),20
6,Nc1nc2c(ncn2COCCO)c(=O)[nH]1 [ACYCLOVIR],> 100
7,COc1ccc(N2C(=O)/C(=C/c3cccs3)N=C2SC2OC(COC(C)=O)C(OC(C)=O)C(OC(C)=O)C2OC(C)=O)cc1 (stereo not drawn),1.3
8,O=c1[nH]c(=O)n([C@H]2C[C@H](O)[C@@H](CO)O2)cc1/C=C/Br [BRIVUDINE],> 15
9,CC(=O)OCC1OC(SC2=NC(=C(C)C)C(=O)N2c2ccccc2)C(OC(C)=O)C(OC(C)=O)C1OC(C)=O (stereo not drawn),> 2
